Among the data in ChEMBL document CHEMBL4330168, “Monomeric and Dimeric Cytotoxic Guaianolide-Type Sesquiterpenoids from the Aerial Parts of Chrysanthemum indicum” (J Nat Prod, 2019) are IC50 values, retold here.

Structures are written as SMILES.

Holding throughout (assay type): functional, cell-based
For one experiment, the system named is SUNE1. Description: Cytotoxicity against human SUNE1 cells after 48 hrs by MTT assay. Particulars: SUNE1, 48 h. In short, it runs like this:
(§1)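 Growth inhibition in nasopharyngeal carcinoma lines (CNE1, CNE2, HONE-1, SUNE-1) and HT-29 colon cells. IC50 values are the mean ± SD of three experiments, with cisplatin as positive control.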

The next experiment deals with CNE. Description: Cytotoxicity against human CNE1 cells after 48 hrs by MTT assay. In outline: as §1
The test system of a further experiment is HONE1 cell line. Description: Cytotoxicity against human HONE1 cells after 48 hrs by MTT assay. Particulars: HONE1, 48 h. In short, it runs like this:
as §1
In general terms: Tetrazolium dyes change colour on reduction, which living cells bring about.

In the next experiment the test system is CNE-2. Description: Cytotoxicity against human CNE2 cells after 48 hrs by MTT assay. As to conditions: CNE-2, 48 h. In short, it runs like this:
as §1

A further experiment concerns HT-29. Description: Cytotoxicity against human HT-29 cells after 48 hrs by MTT assay. As to conditions: HT-29, 48 h. In outline:
as §1

For `C=C1C(=O)O[C@@H]2[C@@H]3[C@@]4(C=C[C@@]3(C)[C@]3(C4)C(=O)O[C@@H]4[C@H]5C(C)=CC[C@H]5[C@](C)(O)C[C@H](OC(C)=O)[C@H]43)[C@](C)(O)CC[C@@H]12`, the IC50 with SUNE1, in the experiment with CNE, in the experiment with HONE1 cell line, in the experiment with CNE-2 and in the experiment with HT-29 was > 10 µM throughout.

Consider `C=C1C(=O)O[C@@H]2[C@@H]3[C@@]4(C=C[C@@]3(C)[C@]3(C4)C(=O)O[C@@H]4[C@H]5C(C)=CC[C@H]5[C@](C)(O)C[C@H](OC(=O)/C(C)=C/C)[C@H]43)[C@](C)(O)CC[C@@H]12`, for which the IC50 in the experiment with SUNE1, with CNE, with HONE1 cell line, in the experiment with CNE-2 and in the experiment on HT-29 was > 10 µM each time.

On to `C=C1C(=O)O[C@@H]2[C@H]3C(C)=CC[C@H]3[C@](C)(O)C[C@H](OC(=O)/C(C)=C/C)[C@@H]12`, for which the IC50 (usually the midpoint of a concentration-inhibition curve) in the experiment with SUNE1 is 3 µM; in the experiment on CNE, 7.9 µM; in the experiment with HONE1 cell line, 6.5 µM; in the experiment on CNE-2, > 10 µM; with HT-29, > 10 µM.

As for `C=C1C(=O)O[C@H]2[C@H]1[C@@H](O)C[C@@](C)(O)[C@]13C=C[C@](C)([C@H]21)[C@]1(C3)C(=O)O[C@@H]2[C@H]3C(C)=CC[C@H]3[C@](C)(O)C[C@H](OC(=O)/C(C)=C\C)[C@H]21`, the IC50 with SUNE1, in the experiment on CNE, in the experiment on HONE1 cell line, with CNE-2 and with HT-29 was > 10 µM in each case.

For `C/C=C(\C)C(=O)O[C@H]1C[C@@](C)(O)[C@@H]2CC(=O)C(C)=C2[C@H]2OC(=O)[C@@H](C)[C@H]12`, the IC50 with SUNE1, in the experiment with CNE, in the experiment on HONE1 cell line, with CNE-2 and with HT-29 was > 10 µM in each case.

Regarding `C/C=C(/C)C(=O)O[C@H]1C[C@@](C)(O)[C@@H]2CC(=O)C(C)=C2[C@H]2OC(=O)[C@@H](C)[C@H]12`, the IC50 in the experiment with SUNE1, in the experiment on CNE, with HONE1 cell line, with CNE-2 and with HT-29 was > 10 µM in each case.

On to `CC1=CC[C@@H]2[C@H]1[C@H]1OC(=O)[C@@H](C)[C@@H]1[C@H](O)C[C@@]2(C)O`, for which the IC50 with SUNE1, with CNE, in the experiment with HONE1 cell line, with CNE-2 and in the experiment on HT-29 was > 10 µM in each case.

`C=C1C(=O)O[C@@H]2[C@@H]3[C@@]4(C=C[C@@]3(C)[C@]3(C4)C(=O)O[C@@H]4[C@H]5C(C)=CC[C@H]5[C@](C)(O)C[C@H](O)[C@H]43)[C@](C)(O)CC[C@@H]12`: the IC50 with SUNE1, with CNE, in the experiment on HONE1 cell line, in the experiment on CNE-2 and in the experiment with HT-29 was > 10 µM each time.

On to `C/C=C(\C)C(=O)O[C@H]1C[C@@](C)(O)[C@@H]2CC=C(C)[C@@H]2[C@H]2OC(=O)[C@H](C)[C@@H]21`, for which the IC50 in the experiment on SUNE1, in the experiment on CNE, with HONE1 cell line, in the experiment on CNE-2 and with HT-29 was > 10 µM throughout.

In the case of `C=C1C(=O)O[C@H]2[C@H]1[C@@H](OC(=O)/C(C)=C/C)C[C@@](C)(O)[C@]13C=C[C@](C)([C@H]21)[C@]1(C3)C(=O)O[C@@H]2[C@H]3C(C)=CC[C@H]3[C@](C)(O)C[C@H](O)[C@H]21`, the IC50 in the experiment with SUNE1 is > 10 µM; in the experiment on CNE, > 10 µM; in the experiment with HONE1 cell line, 7.5 µM; in the experiment with CNE-2, > 10 µM; with HT-29, > 10 µM.

With `C=C1C(=O)O[C@@H]2[C@@H]3[C@@]4(C=C[C@@]3(C)[C@]3(C4)C(=O)O[C@@H]4[C@H]5C(C)=CC(=O)C5=C(C)CC[C@H]43)[C@](C)(O)CC[C@@H]12`, the IC50 with SUNE1, in the experiment on CNE, with HONE1 cell line, in the experiment with CNE-2 and in the experiment on HT-29 was > 10 µM in each case.

With `C/C=C(\C)C(=O)O[C@H]1CC(C)=C2C[C@H](O)[C@](C)(O)[C@@H]2[C@H]2OC(=O)[C@@H](C)[C@@H]21`, the IC50 with SUNE1, in the experiment with CNE, in the experiment on HONE1 cell line, in the experiment with CNE-2 and in the experiment on HT-29 was > 10 µM in each case.

Turning to `CC1=CC[C@@H]2[C@H]1[C@H]1OC(=O)[C@H](C)[C@@H]1[C@@H](O)C[C@@]2(C)O`, the IC50 in the experiment with SUNE1, with CNE, in the experiment on HONE1 cell line, in the experiment with CNE-2 and in the experiment on HT-29 was > 10 µM in each case.

Turning to `C=C1C(=O)O[C@@H]2[C@H]3C(C)=CC[C@H]3[C@](C)(O)C[C@H](OC(=O)/C(C)=C\C)[C@@H]12`, the IC50 in the experiment on SUNE1 was 5.6 µM; with CNE it was 7.3 µM; in the experiment on HONE1 cell line it was 7.6 µM; with CNE-2 it was 7.4 µM; in the experiment on HT-29 it was > 10 µM.

`C/C=C(\C)C(=O)O[C@H]1C[C@@](C)(O)[C@]23C=C[C@](C)([C@@H]2[C@H]2OC(=O)[C@@H](C)[C@@H]21)[C@]1(C3)C(=O)O[C@@H]2[C@H]3C(C)=CC[C@H]3[C@](C)(O)C[C@H](O)[C@H]21`: the IC50 was > 10 µM in the experiment with SUNE1; > 10 µM with CNE; 9.2 µM with HONE1 cell line; 9.9 µM with CNE-2; > 10 µM with HT-29.
